Reference: ChEMBL document CHEMBL1147785, “Novel peptidomimetic cysteine protease inhibitors as potential antimalarial agents” (J Med Chem, 2006)
Activity calls are given as the source filed them. The rule behind the calls is not given here. Residues, ends and D or L forms follow the SMILES beside them. *: point of attachment. Cbz = O=C(OCc1ccccc1)*

How the values were obtained:
Caspase-9 (Homo sapiens) = biological target: T1, Caspase-9 (Homo sapiens) (UniProt P55211); experiment: Inhibition of human recombinant caspase9 upto 50 uM
T1 sequence (whole entry): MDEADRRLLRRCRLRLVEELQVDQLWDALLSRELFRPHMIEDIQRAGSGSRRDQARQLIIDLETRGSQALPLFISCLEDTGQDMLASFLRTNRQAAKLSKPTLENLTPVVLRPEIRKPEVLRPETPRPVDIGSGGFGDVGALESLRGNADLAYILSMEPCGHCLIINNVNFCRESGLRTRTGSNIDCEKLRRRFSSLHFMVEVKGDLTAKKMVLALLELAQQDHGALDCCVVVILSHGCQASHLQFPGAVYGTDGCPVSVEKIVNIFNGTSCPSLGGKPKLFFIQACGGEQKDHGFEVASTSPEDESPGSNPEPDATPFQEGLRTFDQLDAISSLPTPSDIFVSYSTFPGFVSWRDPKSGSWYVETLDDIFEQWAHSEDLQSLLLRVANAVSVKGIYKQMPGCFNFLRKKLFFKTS

Caspase-1 (Homo sapiens) = biological target: T2, Caspase-1 (Homo sapiens) (UniProt P29466); experiment: Inhibition of human recombinant caspase1 upto 50 uM
T2 sequence (whole entry): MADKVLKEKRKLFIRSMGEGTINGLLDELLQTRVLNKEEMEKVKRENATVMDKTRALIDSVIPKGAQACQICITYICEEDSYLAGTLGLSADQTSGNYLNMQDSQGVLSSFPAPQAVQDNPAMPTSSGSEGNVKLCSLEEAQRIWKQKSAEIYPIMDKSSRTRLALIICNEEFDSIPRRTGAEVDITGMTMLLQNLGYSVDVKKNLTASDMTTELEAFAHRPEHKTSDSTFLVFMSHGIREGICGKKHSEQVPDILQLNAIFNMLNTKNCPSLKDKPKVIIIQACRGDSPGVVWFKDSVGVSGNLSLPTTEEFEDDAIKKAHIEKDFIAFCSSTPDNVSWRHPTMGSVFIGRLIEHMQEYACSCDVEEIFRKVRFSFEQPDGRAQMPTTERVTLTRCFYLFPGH

Caspase-6 (Homo sapiens) = biological target: T3, Caspase-6 (Homo sapiens) (UniProt P55212); experiment: Inhibition of human recombinant caspase6 upto 50 uM
T3 sequence (whole entry): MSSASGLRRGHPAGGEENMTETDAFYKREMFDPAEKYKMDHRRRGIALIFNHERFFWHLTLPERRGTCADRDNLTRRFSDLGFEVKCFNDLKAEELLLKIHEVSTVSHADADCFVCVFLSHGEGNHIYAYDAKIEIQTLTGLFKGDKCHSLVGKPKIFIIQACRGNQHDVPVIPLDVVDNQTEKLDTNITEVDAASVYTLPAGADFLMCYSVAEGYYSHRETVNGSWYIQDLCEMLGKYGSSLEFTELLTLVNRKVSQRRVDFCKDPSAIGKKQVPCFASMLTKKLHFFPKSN

Caspase-2 (Homo sapiens) = biological target: T4, Caspase-2 (Homo sapiens) (UniProt P42575); experiment: Inhibition of human recombinant caspase2 upto 50 uM
T4 sequence (whole entry): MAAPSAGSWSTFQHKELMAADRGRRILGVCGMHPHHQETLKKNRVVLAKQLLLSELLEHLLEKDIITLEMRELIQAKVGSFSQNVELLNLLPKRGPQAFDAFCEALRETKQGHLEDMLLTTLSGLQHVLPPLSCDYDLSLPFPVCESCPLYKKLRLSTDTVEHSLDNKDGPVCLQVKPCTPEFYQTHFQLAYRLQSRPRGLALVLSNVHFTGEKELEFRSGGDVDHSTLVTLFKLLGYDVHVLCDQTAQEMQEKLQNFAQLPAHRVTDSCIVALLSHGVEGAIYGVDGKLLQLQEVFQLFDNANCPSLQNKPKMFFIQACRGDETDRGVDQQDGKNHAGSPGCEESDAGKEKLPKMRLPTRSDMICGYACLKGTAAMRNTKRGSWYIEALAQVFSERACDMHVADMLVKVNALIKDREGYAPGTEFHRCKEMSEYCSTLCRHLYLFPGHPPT

Falcipain 2 = biological target: T5, Falcipain 2 (Plasmodium falciparum, UniProt Q9N6S8); experiment: Inhibition of Plasmodium falciparum recombinant FP2A fused with maltose binding protein
T5 sequence (Q9N6S8 whole entry): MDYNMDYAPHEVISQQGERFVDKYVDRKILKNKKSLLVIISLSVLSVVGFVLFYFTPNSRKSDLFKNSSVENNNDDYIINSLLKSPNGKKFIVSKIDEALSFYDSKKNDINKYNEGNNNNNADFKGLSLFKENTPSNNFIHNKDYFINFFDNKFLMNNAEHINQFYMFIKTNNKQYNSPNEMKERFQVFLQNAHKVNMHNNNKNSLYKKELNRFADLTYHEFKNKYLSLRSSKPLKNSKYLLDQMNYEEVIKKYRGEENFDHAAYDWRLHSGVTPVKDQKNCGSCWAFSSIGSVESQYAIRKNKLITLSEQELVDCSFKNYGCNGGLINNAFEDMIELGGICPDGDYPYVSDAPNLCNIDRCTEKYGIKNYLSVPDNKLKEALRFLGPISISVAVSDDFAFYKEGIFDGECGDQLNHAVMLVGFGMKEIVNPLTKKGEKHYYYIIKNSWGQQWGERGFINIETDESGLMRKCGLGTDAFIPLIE
In short: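 Recombinant enzyme expressed in E. coli as a maltose binding protein fusion. Fluorescence assay using the fluorogenic substrate Z-Leu-Arg-AMC, with inhibitor at various concentrations. Hydrolysis rate was compared with DMSO-only negative controls and with positive controls containing a standard papain-family cysteine protease aldehyde inhibitor. Results are given as IC50.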

Caspase-5 (Homo sapiens) = biological target: T6, Caspase-5 (Homo sapiens) (UniProt P51878); experiment: Inhibition of human recombinant caspase5 upto 50 uM
T6 sequence (whole entry): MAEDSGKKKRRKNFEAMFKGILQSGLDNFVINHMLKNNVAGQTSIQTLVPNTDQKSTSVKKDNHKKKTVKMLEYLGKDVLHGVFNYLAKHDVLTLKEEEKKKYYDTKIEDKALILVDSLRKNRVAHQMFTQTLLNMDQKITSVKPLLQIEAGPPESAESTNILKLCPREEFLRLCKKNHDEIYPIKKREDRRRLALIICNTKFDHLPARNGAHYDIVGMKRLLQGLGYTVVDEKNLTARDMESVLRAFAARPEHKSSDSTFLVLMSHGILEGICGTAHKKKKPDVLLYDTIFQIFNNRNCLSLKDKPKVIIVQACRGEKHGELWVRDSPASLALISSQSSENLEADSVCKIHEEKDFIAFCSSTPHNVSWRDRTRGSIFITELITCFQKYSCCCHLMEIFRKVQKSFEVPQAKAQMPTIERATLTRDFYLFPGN

Caspase-3 (Homo sapiens) = biological target: T7, Caspase-3 (Homo sapiens) (UniProt P42574); experiment: Inhibition of human recombinant caspase3 upto 50 uM
T7 sequence (whole entry): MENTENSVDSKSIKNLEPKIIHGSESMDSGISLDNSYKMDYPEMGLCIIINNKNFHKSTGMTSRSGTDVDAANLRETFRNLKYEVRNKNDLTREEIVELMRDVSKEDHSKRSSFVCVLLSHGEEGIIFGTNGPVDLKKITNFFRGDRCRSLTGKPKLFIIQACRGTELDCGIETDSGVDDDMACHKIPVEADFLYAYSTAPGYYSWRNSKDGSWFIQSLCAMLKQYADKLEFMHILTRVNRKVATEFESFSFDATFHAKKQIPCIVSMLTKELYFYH

Row | SMILES | Activity (Caspase-9 (Homo sapiens)) | Activity (Caspase-1 (Homo sapiens)) | Activity (Caspase-6 (Homo sapiens)) | Activity (Caspase-2 (Homo sapiens)) | IC50 (Falcipain 2) | Activity (Caspase-5 (Homo sapiens)) | Activity (Caspase-3 (Homo sapiens))
1 | CC(C)[C@H](NC(=O)OCc1ccccc1)C(=O)N[C@H](C=O)Cc1ccccc1 (Cbz-Val-Phe-aldehyde) | inactive | inactive | inactive | inactive | 5 µM | inactive | inactive
2 | O=C(CN1C(=O)[C@@H](COC(=O)Nc2ccc(Cl)cc2)N=C(c2ccccc2)c2ccccc21)N[C@H]1CC(=O)OC1O (some centres not stated) | inactive | inactive | inactive | inactive | 15 µM | inactive | inactive
3 | O=C(CN1C(=O)[C@H](COC(=O)Nc2ccc(Cl)cc2C(F)(F)F)N=C(c2ccccc2)c2ccccc21)N[C@H]1CC(=O)OC1O (some centres not stated) | inactive | inactive | inactive | inactive | 10.3 µM | inactive | inactive
4 | O=C(CN1C(=O)[C@@H](COC(=O)Nc2ccccc2)N=C(c2ccccc2)c2ccccc21)N[C@H]1CC(=O)OC1O (some centres not stated) | inactive | inactive | inactive | inactive | 21.5 µM | inactive | inactive
5 | O=C(CN1C(=O)[C@@H](COC(=O)Nc2ccc(F)cc2)N=C(c2ccccc2)c2ccccc21)N[C@H]1CC(=O)OC1O (some centres not stated) | inactive | inactive | inactive | inactive | 16.3 µM | inactive | inactive
6 | O=C(CN1C(=O)[C@@H](COC(=O)Nc2ccc(Cl)cc2C(F)(F)F)N=C(c2ccccc2)c2ccccc21)N[C@H]1CC(=O)OC1O (some centres not stated) | inactive | inactive | inactive | inactive | 8.68 µM | inactive | inactive
7 | Cc1cc(Cl)ccc1NC(=O)OC[C@H]1N=C(c2ccccc2)c2ccccc2N(CC(=O)N[C@H]2CC(=O)OC2O)C1=O (some centres not stated) | inactive | inactive | inactive | inactive | 8.25 µM | inactive | inactive
8 | COc1ccc(NC(=O)OC[C@H]2N=C(c3ccccc3)c3ccccc3N(CC(=O)N[C@H]3CC(=O)OC3O)C2=O)cc1 (some centres not stated) | inactive | inactive | inactive | inactive | 8.79 µM | inactive | inactive
9 | O=C(CN1C(=O)[C@@H](COC(=O)Nc2cccc3ccccc23)N=C(c2ccccc2)c2ccccc21)N[C@H]1CC(=O)OC1O (some centres not stated) | inactive | inactive | inactive | inactive | 11.2 µM | inactive | inactive
10 | O=C(CN1C(=O)[C@@H](COC(=O)Nc2c(F)cc(F)cc2Br)N=C(c2ccccc2)c2ccccc21)N[C@H]1CC(=O)OC1O (some centres not stated) | inactive | inactive | inactive | inactive | 19.2 µM | inactive | inactive
11 | O=C(CN1C(=O)[C@@H](COC(=O)Nc2ccc(F)cc2F)N=C(c2ccccc2)c2ccccc21)N[C@H]1CC(=O)OC1O (some centres not stated) | inactive | inactive | inactive | inactive | 13.5 µM | inactive | inactive
